Results as given in ChEMBL document CHEMBL4257447, “Discovery of human lactate dehydrogenase A (LDHA) inhibitors as anticancer agents to inhibit the proliferation of MG-63 osteosarcoma cells” (Medchemcomm, 2017).
Each block holds one compound with its values, some of them ahead of it. Calls of active or inactive are those of the source. The rule behind the calls is not given here.

Legend:
MG-63 [1] = assay: Growth inhibition of human MG63 cells at 10 uM after 72 hrs by MTT assay relative to control; assay type: functional; conditions: for inhibition of growth at 10 µM: MG-63, 72 h, read-out: GI
Summary of the method: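 MG-63 cells (2500/well) were plated overnight. 10 μL of 100 μM working solution in PBS, diluted from 40 mM stock, was added for 72 h. MTT was added for 4 h, the solvent replaced with DMSO, and OD570 read as percent growth inhibition.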

[2] = target: T1, L-lactate dehydrogenase A chain (Homo sapiens, UniProt P00338); assay: Inhibition of human LDHA using pyruvate as substrate by monitoring the disappearance of NADH relative to control
[3] = target: T1, L-lactate dehydrogenase A chain; assay: Inhibition of LDHA in human MG63 cells assessed as decrease in lactate levels after 4 hrs; assay type: cell-based
Summary of the method: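 MG-63 cells (3×10^5/well, 6-well) were plated overnight and treated for 4 h at 2, 5, 8, 10 and 12 μM, with 10 μM for the reference. Medium was centrifuged for 5 min and 1 mL assayed for lactate on a Nova Bioprofile Flex analyzer. IC50 was derived from the dose-response.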

MG-63 [4] = assay: Induction of apoptosis in human MG63 cells assessed as necrotic cells at 2 uM after 24 hrs by annexin V-FITC/propidium iodide staining-based flow cytometric analysis (reference value: 0.8%); assay type: functional
MG-63 [5] = assay: Induction of apoptosis in human MG63 cells assessed as necrotic cells at 5 uM after 24 hrs by annexin V-FITC/propidium iodide staining-based flow cytometric analysis (reference value: 0.8%); assay type: functional
MG-63 [6] = assay: Growth inhibition of human MG63 cells after 72 hrs by MTT assay; assay type: functional, cell-based; conditions: MG-63, 72 h
Summary of the method: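 MG-63 cells (2500/well), grown in DMEM with 10% FBS at 37 °C and 5% CO2, plated overnight. They were then exposed for 72 h to eight concentrations (400 to 3.1 μM as listed), diluted in PBS from 40 mM stocks. MTT was added for 4 h and the formazan dissolved in DMSO, with OD read at 570 nm. EC50 is the mean of three independent experiments; cisplatin was the positive control.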

MG-63 [7] = assay: Induction of apoptosis in human MG63 cells assessed as late apoptotic cells at 5 uM after 24 hrs by annexin V-FITC/propidium iodide staining-based flow cytometric analysis (reference value: 3.2%); assay type: functional
[8] = target: T1, L-lactate dehydrogenase A chain; assay: Inhibition of LDHA in human MG63 cells assessed as increase in oxygen consumption rate at 2 to 10 uM after 6 hrs by XF24 extracellular flux analyzer based assay; assay type: cell-based
Summary of the method: (§1)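 MG-63 cells (30 000/well) were pretreated for 6 h with a range of concentrations. OCR and ECAR were then measured on the XF24 extracellular flux analyzer.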

MG-63 [9] = assay: Induction of apoptosis in human MG63 cells after 24 hrs by annexin V-FITC/propidium iodide staining-based flow cytometric analysis; assay type: functional, cell-based
MG-63 [10] = assay: Induction of apoptosis in human MG63 cells assessed as late apoptotic cells at 2 uM after 24 hrs by annexin V-FITC/propidium iodide staining-based flow cytometric analysis (reference value: 3.2%); assay type: functional
MG-63 [11] = assay: Induction of apoptosis in human MG63 cells assessed as early apoptotic cells at 5 uM after 24 hrs by annexin V-FITC/propidium iodide staining-based flow cytometric analysis (reference value: 0.8%); assay type: functional
[12] = target: T1, L-lactate dehydrogenase A chain; assay: Binding affinity to LDHA (unknown origin) by ITC analysis
Summary of the method: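 LDHA diluted to 10 μM in 50 mM Hepes pH 7.2, 100 mM NaCl, 2 mM DTT, 1% DMSO (250 μL in cell); ligand at 100 μM in the same buffer titrated in 2.5 μL injections at 25 °C. One-site model fit gives the binding parameters.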

MG-63 [13] = assay: Induction of apoptosis in human MG63 cells assessed as early apoptotic cells at 10 uM after 24 hrs by annexin V-FITC/propidium iodide staining-based flow cytometric analysis (reference value: 0.8%); assay type: functional
[14] = target: T1, L-lactate dehydrogenase A chain; assay: Inhibition of LDHA in human MG63 cells assessed as decrease in extracellular acidification rate at 2 to 10 uM after 6 hrs by XF24 extracellular flux analyzer based assay; assay type: cell-based; summary of the method: as §1
[15] = target: T1, L-lactate dehydrogenase A chain; assay: Inhibition of human LDHA at 2 uM using pyruvate as substrate by monitoring the disappearance of NADH relative to control
MG-63 [16] = assay: Induction of apoptosis in human MG63 cells assessed as early apoptotic cells at 2 uM after 24 hrs by annexin V-FITC/propidium iodide staining-based flow cytometric analysis (reference value: 0.8%); assay type: functional
MG-63 [17] = assay: Induction of apoptosis in human MG63 cells assessed as viable cells at 5 uM after 24 hrs by annexin V-FITC/propidium iodide staining-based flow cytometric analysis (reference value: 95.2%); assay type: functional; conditions: MG-63, 24 h, read-out: Activity
MG-63 [18] = assay: Induction of apoptosis in human MG63 cells assessed as late apoptotic cells at 10 uM after 24 hrs by annexin V-FITC/propidium iodide staining-based flow cytometric analysis (reference value: 3.2%); assay type: functional
MG-63 [19] = assay: Induction of apoptosis in human MG63 cells assessed as viable cells at 10 uM after 24 hrs by annexin V-FITC/propidium iodide staining-based flow cytometric analysis (reference value: 95.2%); assay type: functional; conditions: MG-63, 24 h, read-out: Activity
MG-63 [20] = assay: Induction of apoptosis in human MG63 cells assessed as viable cells at 2 uM after 24 hrs by annexin V-FITC/propidium iodide staining-based flow cytometric analysis (reference value: 95.2%); assay type: functional; conditions: MG-63, 24 h, read-out: Activity
MG-63 [21] = assay: Induction of apoptosis in human MG63 cells assessed as necrotic cells at 10 uM after 24 hrs by annexin V-FITC/propidium iodide staining-based flow cytometric analysis (reference value: 0.8%); assay type: functional
[22] = target: L-lactate dehydrogenase A chain (Bos taurus, UniProt P19858); assay: Inhibition of bovine heart LDHA

SMILES: COc1c(C)c2c(c(O)c1C/C=C(\C)CCC(=O)NCc1ccc(Cl)cc1)C(=O)OC2
growth inhibition (GI) (MG-63 [1]): inactive

SMILES: Cc1cc(=O)c(O)c([C@H](CC(=O)N2CCc3c([nH]c4ccccc34)C2)c2ccnc3ccccc23)o1
inhibition of growth at 10 µM (MG-63 [1]): 48.7%

IC50 [2]: 2.37 µM
SMILES: O=C1CC(c2c(Cl)cccc2Cl)CC(O)=C1Sc1ccccc1Cl (stereo not given)
growth inhibition (GI) (MG-63 [1]): inactive

IC50 [3]: 7.19 µM
inhibition [3]: Dose-dependent effect
inhibition [8]: Dose-dependent effect
IC50 [2]: 0.33 µM
Kd [12]: 0.95 µM
inhibition [14]: Active
inhibition [15]: 94%
SMILES: COCc1cc(=O)c(O)c([C@@H](CC(N)=O)c2cc3ccccc3n(CC(C)C)c2=O)o1
Activity (MG-63 [4]): 0.6%
Activity (MG-63 [5]): 0.7%
EC50 (MG-63 [6]): 3.35 µM
Activity (MG-63 [7]): 5.8%
Activity (MG-63 [9]): Dose-dependent effect
Activity (MG-63 [10]): 4.4%
Activity (MG-63 [11]): 4.2%
Activity (MG-63 [13]): 3%
inhibition of growth at 10 µM (MG-63 [1]): 88.7%
Activity (MG-63 [16]): 1%
viability at 5 µM (MG-63 [17]): 89.3%
Activity (MG-63 [18]): 12.9%
viability at 10 µM (MG-63 [19]): 82.9%
viability at 2 µM (MG-63 [20]): 94%
Activity (MG-63 [21]): 1.2%

SMILES: NC(=O)C(=O)O [OXAMATE]
Ki [22]: 136 µM

SMILES: COC(=O)C[C@H](c1cccc(O)c1)c1oc(CSc2ccccc2OC)cc(=O)c1O
inhibition of growth at 10 µM (MG-63 [1]): 68.9%

inhibition [15]: 71%
SMILES: CCOC(=O)C[C@H](c1cc(OC)c2c(c1)OCCO2)c1oc(CO)cc(=O)c1O
inhibition of growth at 10 µM (MG-63 [1]): 67.8%
